Measured values: ChEMBL document CHEMBL4513216, “Probing the Open Global Health Chemical Diversity Library for Multistage-Active Starting Points for Next-Generation Antimalarials” (ACS Infect Dis, 2020)

Experiment: Toxicity liver stage against HepG2, at 10uM
Assay type: cell-based
Design: test concentration 10 uM, cell line HepG2-A16-CD81EGFP
Conditions: human, HepG2-A16-CD81EGFP cells; read-out: INHIBITION
How it was run: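 Uninfected HepG2-A16-CD81EGFP cells, 3 × 10^3 per well, 1536-well, plated on prespotted compound at 10 μM final, parasite-free screening media added to match infected plates; puromycin 10 μM positive, DMSO 0.5% negative; run in parallel with 48 h PbLuc assay at 37 °C, 5% CO2; viability by CellTiter-Glo luminescence, normalized to controls.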
Work on `COc1cc(-c2nc(N)n[nH]2)cc(OC)c1OC` yielded a cytotoxicity at 10 µM of -10.2%. Compound `COCCOc1ccnc(-c2noc([C@@H]3CCCN3C(C)C)n2)c1` has a cytotoxicity at 10 µM of -12.7%. For `Cc1ccc(S(=O)(=O)NC[C@H]2OC[C@@H](NCc3ccccc3)[C@@H]2O)cc1`, the cytotoxicity at 10 µM was -1.73%. `COc1ccc(CN2CC[C@@]3(C2)[C@H](O)CN(C)S3(=O)=O)cc1F` showed a cytotoxicity at 10 µM of -7.86%. In the case of `Cc1cc(NC(=O)C(C#N)Cc2cnn(C)c2C)no1` (stereo unspecified), the cytotoxicity at 10 µM is reported as 4.58%. With `CC(=O)c1sc2nc3c(c(C(F)(F)F)c2c1N)CN(C(C)=O)CC3` the cytotoxicity at 10 µM was -26%. In the case of `CCOCCNS(=O)(=O)c1ccc2c3c1CCCN3C(=O)CO2`, the cytotoxicity at 10 µM is reported as 7.9%. Compound `CCCN(CCC)c1ncc(S(=O)(=O)c2ccc(C)cc2)c(N)n1` has a cytotoxicity at 10 µM of 3.19%. `COCCCN1CC2(CCCCN2C(=O)c2ccsc2)CC1=O` (stereo unspecified) gave a cytotoxicity at 10 µM of 5.03%. Compound `CN(C)CC1(O)CCN(C(=O)Cc2ccc3c(c2)CCCC3)C1` (stereo unspecified) has a cytotoxicity at 10 µM of -7.75%. Compound `Cc1cc(C(=O)N2CCCC(c3cc(=O)nc4n3CCC4)C2)on1` (stereo unspecified) has a cytotoxicity at 10 µM of -1.28%. `Cc1cc(NC2CC3(CCN(Cc4cscn4)C3)C2)ncn1` (stereo unspecified) showed a cytotoxicity at 10 µM of -2.13%. `CCn1ncc(CN2CCC(c3ncc(Cl)cc3S(C)(=O)=O)CC2)c1C` gave a cytotoxicity at 10 µM of 3.5%. For `Cc1cncc(C2CCN(Cc3ccsc3)CC2)n1`, the cytotoxicity at 10 µM was 4.86%. `CS(=O)(=O)c1cn[nH]c1C1CCCN(C(=O)CN2CCOCC2)C1` (stereo unspecified) showed a cytotoxicity at 10 µM of -22.8%. `CC(=O)N1CCCC(c2ccc(N3CCN(C)CC3)cn2)C1` (stereo unspecified) showed a cytotoxicity at 10 µM of -28.9%. For `OCCN1CCCC(c2nccnc2Oc2ccc(F)cc2)C1` (stereo unspecified), the cytotoxicity at 10 µM was 25.6%. Work on `CCCn1ccnc1CN1CCN(C2CCOCC2)CC(C(N)=O)C1` (stereo unspecified) yielded a cytotoxicity at 10 µM of -24.4%. `Cc1nc(Nc2ccccn2)cc(C2CCCN2C2CCOCC2)n1` (stereo unspecified) showed a cytotoxicity at 10 µM of -18.1%. Compound `CN1CCCC[C@@H]2[C@H]1[C@@H](c1ccccc1)CCN2C(=O)c1ccccn1` has a cytotoxicity at 10 µM of -14.7%. With `Cn1nc(C2CCCN(Cc3ccc(F)cc3F)C2)c2nccnc21` (stereo unspecified) the cytotoxicity at 10 µM was -8.46%. `Cc1nccn1CC1CCCN(C(=O)c2cnn(C)c2)C1` (stereo unspecified) showed a cytotoxicity at 10 µM of -6.44%. In the case of `O=C(c1ccncc1)N1Cc2ccccc2OC2(CCOCC2)C1`, the cytotoxicity at 10 µM is reported as -1.03%. `N#CCCSc1nnc(Cc2ccccc2F)o1` gave a cytotoxicity at 10 µM of -11.7%. `CC(C)(C)c1ncc(C(=O)NCc2ccccc2CN2CCCC2)s1` gave a cytotoxicity at 10 µM of -8.98%. Compound `Cc1nnc2n1CCN(C(=O)C1CCC(n3cccc3)CC1)C2` (stereo unspecified) has a cytotoxicity at 10 µM of -1.05%. `CN(C)C(=O)Cc1ccccc1NCc1nc(Cc2ccccc2)no1` gave a cytotoxicity at 10 µM of 1.9%. Work on `Cc1csc(CNC(=O)N(C)Cc2ccc([S+](C)[O-])cc2)n1` (stereo unspecified) yielded a cytotoxicity at 10 µM of 4.53%. With `Cc1cnn(Cc2ccc(NC(=O)N3CCCC3)cc2)c1` the cytotoxicity at 10 µM was 1.18%. With `Cc1cc(C2CCCN(C(=O)c3ccc(OCC4CC4)nc3)C2)n[nH]1` (stereo unspecified) the cytotoxicity at 10 µM was -12.9%. Compound `O=C(NCc1ccc(CN2CCCC2)cc1)NCc1ccon1` has a cytotoxicity at 10 µM of -0.145%. `CCN(CC)CCSc1ncnc2[nH]ncc12` gave a cytotoxicity at 10 µM of -4.44%. In the case of `CC(C)COc1cncc(NCC(O)c2ccco2)n1` (stereo unspecified), the cytotoxicity at 10 µM is reported as -2.85%. With `CC(C)C(=O)N1CCCC1C(=O)Nc1cc(C(F)(F)F)ccc1F` (stereo unspecified) the cytotoxicity at 10 µM was -0.359%. Compound `CC(C)(C)OC(=O)N1CCC[C@H](NCC2CCOCC2)C1` has a cytotoxicity at 10 µM of -0.678%. Compound `NS(=O)(=O)CC1CCN(c2ncccc2C(F)(F)F)CC1` has a cytotoxicity at 10 µM of -3.16%. `CN1CCN(S(C)(=O)=O)c2cc(F)ccc21` showed a cytotoxicity at 10 µM of -1.15%. `O=S(=O)(N1CCCCCC1)N1CCc2sccc2C1` showed a cytotoxicity at 10 µM of -5.6%. For `N#Cc1nccnc1N1CCC(COCc2ccccc2)C1` (stereo unspecified), the cytotoxicity at 10 µM was 7.78%. For `Cc1ccccc1C1(CN)CCOCC1`, the cytotoxicity at 10 µM was 7.93%. In the case of `Cc1cnn(CC2CCCCN2C(=O)c2sccc2C#N)c1` (stereo unspecified), the cytotoxicity at 10 µM is reported as 0.185%. `NC(=O)NC(CC(=O)NCCc1cccc(F)c1)c1ccccc1` (stereo unspecified) gave a cytotoxicity at 10 µM of -0.862%. Work on `CC(C)(C)c1nc(CNC2CCN(S(C)(=O)=O)CC2)cs1` yielded a cytotoxicity at 10 µM of -2.34%. `O=C(CCCNC(=O)Nc1ccc(F)cc1)Nc1cn[nH]c1` gave a cytotoxicity at 10 µM of 9.37%. `COc1ccc(Cc2nnc3n2N=C(C(C)(C)C)CS3)cc1` showed a cytotoxicity at 10 µM of 10.7%. In the case of `COC(=O)c1ccc(C(=O)NS(=O)(=O)c2cncc(Br)c2)cc1`, the cytotoxicity at 10 µM is reported as 9.95%. Work on `CC(C)C(NC(=O)NCC1(CO)CC1)c1nnc2n1CCC2` (stereo unspecified) yielded a cytotoxicity at 10 µM of -6.11%. In the case of `CCS(=O)(=O)N1Cc2nccn2CC(Cn2cncn2)C1` (stereo unspecified), the cytotoxicity at 10 µM is reported as 7.21%. Work on `CN(C)CCNCC1COCc2c(-c3ccnn3C)nnn2C1` (stereo unspecified) yielded a cytotoxicity at 10 µM of -99.9%. Work on `O=C(CC1CC1)N1Cc2nccn2CC(CN2CCCC2)C1` (stereo unspecified) yielded a cytotoxicity at 10 µM of -67.7%. In the case of `Cc1nc2c(c(NC3CC3)n1)CCN(C(=O)C(C)(C)O)CC2`, the cytotoxicity at 10 µM is reported as 4.24%. `C[C@@H](CO)Nc1cc(-c2cn[nH]c2)ncn1` gave a cytotoxicity at 10 µM of -10.6%. `Cc1ncc(-c2ccnc(N3CCC[C@@H]3CO)n2)c(-c2cccnc2)n1` gave a cytotoxicity at 10 µM of -8.49%. Work on `Cc1nc(CN(C)C(=O)C2CCC(=O)N(CCN(C)C)C2)cs1` (stereo unspecified) yielded a cytotoxicity at 10 µM of 8.08%. With `CCN1CCCC1Cn1ccc2ccc(C(=O)OC)cc2c1=O` (stereo unspecified) the cytotoxicity at 10 µM was -7.86%. `Cc1c[nH]c(CN(C)C(=O)CCn2cnc3ccccc32)n1` gave a cytotoxicity at 10 µM of 9.67%. In the case of `Cc1cc(C)c(C(=O)NC2CCCc3nc(N(C)C)ncc32)cc1C` (stereo unspecified), the cytotoxicity at 10 µM is reported as -1.25%. Work on `COCCC(=O)N[C@H]1CN(c2nc(C)c3c(n2)CCCC3)C[C@@H]1C1CC1` yielded a cytotoxicity at 10 µM of -12.8%. For `CC(C)N1CC2(CCC1=O)CCN(c1ccnc3ccccc13)CC2`, the cytotoxicity at 10 µM was 3.2%. `CN(CCc1ccccn1)[C@@H]1CCN(c2cccc(C#N)n2)C[C@H]1O` showed a cytotoxicity at 10 µM of -13.9%. For `CC(CCc1ccccc1)NC(=O)CN1CCOCC1` (stereo unspecified), the cytotoxicity at 10 µM was 4.17%. Compound `CSc1ccc2cc(CN(C)CCc3cn[nH]c3)c(=O)[nH]c2c1` has a cytotoxicity at 10 µM of -7.23%. For `NC(=O)c1csc(N2C[C@@H](CN3CCOCC3)[C@@H](CO)C2)n1`, the cytotoxicity at 10 µM was 2.97%. With `CC(C)(C)c1nc(CN2CCN(C(=O)c3cnccn3)CC2)cs1` the cytotoxicity at 10 µM was -5.92%. Compound `O=C(c1cccnc1O)N1CCN(CCc2cccs2)CC1` has a cytotoxicity at 10 µM of -8.86%. `Cc1cc(CN2CCCCC2Cn2cncn2)no1` (stereo unspecified) showed a cytotoxicity at 10 µM of -8.89%. `CCCn1nc2c(cc1=O)CN(Cc1nc(-c3ccco3)no1)CC2` showed a cytotoxicity at 10 µM of -7.69%. Work on `CC(=O)N1CCCN(C(=O)NCc2cc[nH]n2)CC1` yielded a cytotoxicity at 10 µM of -6.44%. Compound `COc1ccc(CN2C[C@@H]3COC[C@]3(CN(C)C)C2)cc1` has a cytotoxicity at 10 µM of -1.75%. Work on `O=C([C@H]1CC[C@@H]2[C@@H](CCN2C2CCCCC2)O1)N1CCOCC1` yielded a cytotoxicity at 10 µM of 7.19%. Work on `O=S(=O)(C1CC1)N1CCC2(CC1)CN(Cc1ccccn1)CCO2` yielded a cytotoxicity at 10 µM of -0.358%. In the case of `Cn1ccnc1C(=O)NC[C@@H]1OC[C@H]2CN(CC3CC3)CC[C@H]21`, the cytotoxicity at 10 µM is reported as -115%. Compound `O=C(NC[C@]12COC[C@H]1CN(Cc1cccs1)C2)c1ccsc1` has a cytotoxicity at 10 µM of -0.629%. For `Cc1cccc(CN2CCC3(CC2)CC(c2cccnc2)C(=O)N3C)n1` (stereo unspecified), the cytotoxicity at 10 µM was 7.53%. Work on `CS(=O)(=O)c1cncnc1C1CCCNC1` (stereo unspecified) yielded a cytotoxicity at 10 µM of -8.33%. `COc1cc(N2C[C@H]3CCC[C@@H](CN(C)C4CC4)[C@H]3C2)ncn1` showed a cytotoxicity at 10 µM of -73%. In the case of `CNC(=O)[C@H]1C[C@@H]2CN(C(=O)c3ccncc3)C[C@@H]2N1S(C)(=O)=O`, the cytotoxicity at 10 µM is reported as -5.98%. `Cn1cccc1C(=O)NCc1cnc2n1CCN(CC1CCOCC1)C2` showed a cytotoxicity at 10 µM of -105%. For `Cc1cccc(CN2CCC3(CCN(c4ccccn4)C3)C2=O)c1` (stereo unspecified), the cytotoxicity at 10 µM was 9.3%. Compound `CN(C)CCO[C@@H]1CC[C@H]2[C@H]1OCCN2C(=O)c1ccnnc1` has a cytotoxicity at 10 µM of -2.1%. In the case of `CC(C)CC(=O)N1CC[C@@H]2[C@H](CC1)N(Cc1cccnc1)CCS2(=O)=O`, the cytotoxicity at 10 µM is reported as 0.238%.
